Experimental data: ChEMBL document CHEMBL4177770, “Discovery of MK-6169, a Potent Pan-Genotype Hepatitis C Virus NS5A Inhibitor with Optimized Activity against Common Resistance-Associated Substitutions” (J Med Chem, 2018)
Residue numbers refer to the chain shown, from its start.

Columns and labels:
[1] = molecular target: T1, Nonstructural protein 5A (Hepatitis C virus) (UniProt Q5L478); assay: Inhibition of NS5A in HCV genotype 1a infected in HuH7 replicon cells assessed as decrease in viral replication after 3 days by RT-PCR method; assay type: cell-based; conditions: Hepatitis C virus subtype 1a
T1 sequence (whole entry): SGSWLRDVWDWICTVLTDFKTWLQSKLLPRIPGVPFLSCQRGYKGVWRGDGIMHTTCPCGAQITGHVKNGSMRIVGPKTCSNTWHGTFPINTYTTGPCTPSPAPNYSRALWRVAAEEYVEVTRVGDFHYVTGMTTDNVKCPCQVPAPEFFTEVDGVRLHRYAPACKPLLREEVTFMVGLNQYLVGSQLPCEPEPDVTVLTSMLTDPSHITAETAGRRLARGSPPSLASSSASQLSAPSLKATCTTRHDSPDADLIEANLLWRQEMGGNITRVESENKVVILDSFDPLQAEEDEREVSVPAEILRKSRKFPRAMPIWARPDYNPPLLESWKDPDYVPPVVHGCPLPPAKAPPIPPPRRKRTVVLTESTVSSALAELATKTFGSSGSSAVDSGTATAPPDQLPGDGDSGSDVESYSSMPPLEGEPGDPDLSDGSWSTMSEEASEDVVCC

[2] = molecular target: T1, Nonstructural protein 5A (Hepatitis C virus); assay: Inhibition of NS5A in HCV genotype 1b infected in HuH7 replicon cells assessed as decrease in viral replication after 3 days by RT-PCR method; assay type: cell-based; conditions: Hepatitis C virus subtype 1b
[3] = molecular target: T1, Nonstructural protein 5A (Hepatitis C virus); assay: Inhibition of NS5A L31M mutant in HCV genotype 2b infected in HuH7 replicon cells assessed as decrease in viral replication after 3 days by RT-PCR method; assay type: cell-based; conditions: Hepatitis C virus subtype 2b
[4] = molecular target: T1, Nonstructural protein 5A (Hepatitis C virus); assay: Inhibition of NS5A in HCV genotype 3a infected in HuH7 replicon cells assessed as decrease in viral replication after 3 days by RT-PCR method; assay type: cell-based; conditions: Hepatitis C virus subtype 3a
[5] = molecular target: T1, Nonstructural protein 5A (Hepatitis C virus); assay: Inhibition of NS5A in HCV genotype 4a infected in HuH7 replicon cells assessed as decrease in viral replication after 3 days by RT-PCR method; assay type: cell-based; conditions: Hepatitis C virus subtype 4a
[6] = test system: T2, Nonstructural protein 5A (Hepatitis C virus), Q5L478 [Y93H]; assay: Inhibition of NS5A Y93H mutant in HCV genotype 1a infected in HuH7 replicon cells assessed as decrease in viral replication after 3 days by RT-PCR method; assay type: cell-based; conditions: Hepatitis C virus subtype 1a
T2 sequence (whole entry): T1 sequence (whole entry) with Y93H

[7] = molecular target: T1, Nonstructural protein 5A (Hepatitis C virus); assay: Inhibition of NS5A L31V mutant in HCV genotype 1a infected in HuH7 replicon cells assessed as decrease in viral replication after 3 days by RT-PCR method; assay type: cell-based; conditions: Hepatitis C virus subtype 1a
[8] = Half life in Wistar Han rat at 2 mg/kg, iv by LC/MS method; assay type: ADME, organism-based; conditions: in vivo
Method in brief: (§1)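 Male Wistar Han rats, two per group, dosed IV at 2 mg/kg in 60% PEG200. Plasma was obtained by centrifuging the blood, and compound concentrations were measured by LC/MS.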

[9] = Clearance in Wistar Han rat at 2 mg/kg, iv by LC/MS method; assay type: ADME, organism-based; conditions: in vivo; method in brief: as §1
[10] = AUC in Wistar Han rat at 10 mg/kg, po by LC/MS method; assay type: ADME, organism-based; conditions: in vivo
Method in brief: (§2)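 Male Wistar Han rats, two per dosing group, dosed orally at 10 mg/kg in 10% TWEEN. Plasma was separated from collected blood by centrifugation and analysed by LC/MS.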

[11] = Cmax in Wistar Han rat at 10 mg/kg, po by LC/MS method; assay type: ADME, organism-based; design: dose 10 mg/kg, route oral; conditions: in vivo; method in brief: as §2
[12] = Drug level in Wistar Han rat at 10 mg/kg, po measured at 24 hrs by LC/MS method; assay type: ADME, organism-based; conditions: in vivo, read-out: Drug uptake; method in brief: as §2
[13] = Oral bioavailability in Wistar Han rat at 10 mg/kg by LC/MS method; assay type: ADME, organism-based; conditions: in vivo; method in brief: as §2

Structure (SMILES)	EC90 [1] [pM]	EC90 [2] [pM]	EC90 [3] [pM]	EC90 [4] [pM]	EC90 [5] [pM]	EC90 [6] [pM]	EC90 [7] [pM]	half-life [8] [h]	clearance [9] [mL/min/kg]	AUC [10] [µM·h]	Cmax [11] [nM]	concentration at 24 h [12] [nM]	bioavailability [13] [%]
COC(=O)N[C@H](C(=O)N1CCC[C@H]1c1ncc(-c2cc(F)c3c(c2)O[C@@H](c2ccc(C4CC4)s2)n2c-3cc3cc(-c4cnc([C@@H]5CCCN5C(=O)[C@@H](NC(=O)OC)C5CCOC6(CC6)C5)[nH]4)ccc32)[nH]1)C(C)C (stereo partly specified)	6	4	36	8	4	49	7	5.7	5	0.58	57	4	1.9
COC(=O)N[C@H](C(=O)N1CCC[C@H]1c1ncc(-c2cc(F)c3c(c2)O[C@@H](c2ccc4c(c2)OCCC4)n2c-3cc3cc(-c4cnc([C@@H]5CCCN5C(=O)[C@@H](NC(=O)OC)[C@@H]5CCOC(C)(C)C5)[nH]4)ccc32)[nH]1)C(C)C	3	5	17	7	5	48	4	3.8	25	0.08	10	1	1.2
COC(=O)N[C@H](C(=O)N1CCC[C@H]1c1ncc(-c2ccc3c(c2)cc2n3[C@H](c3ccc(C4CC4)s3)Oc3cc(-c4cnc([C@@H]5CCCN5C(=O)[C@@H](NC(=O)OC)[C@@H]5CCOC(C)(C)C5)[nH]4)cc(F)c3-2)[nH]1)C(C)C	6	5	31	13	4	36	1	6	9	0.45	40	4	2
CCc1ccc([C@@H]2Oc3cc(-c4cnc([C@@H]5CCCN5C(=O)[C@@H](NC(=O)OC)C(C)C)[nH]4)cc(F)c3-c3cc4cc(-c5cnc([C@@H]6CCCN6C(=O)[C@@H](NC(=O)OC)[C@@H]6CCOC(C)(C)C6)[nH]5)ccc4n32)s1	5	6	28	9	7	38	3	5.2	8	0.78	110	4	3.5
COC(=O)N[C@H](C(=O)N1CCC[C@H]1c1ncc(-c2cc(F)c3c(c2)O[C@@H](c2cc4c(s2)CCC4)n2c-3cc3cc(-c4cnc([C@@H]5CCCN5C(=O)[C@@H](NC(=O)OC)[C@@H]5CCOC(C)(C)C5)[nH]4)ccc32)[nH]1)C(C)C	5	6	43	9	6	117	6	4.3	9	1.9	290	6	10.2
COC(=O)N[C@H](C(=O)N1CCC[C@H]1c1ncc(-c2cc(F)c3c(c2)O[C@@H](c2ccc(C4CC4)s2)n2c-3cc3cc(-c4cnc([C@@H]5CCCN5C(=O)[C@@H](NC(=O)OC)[C@H]5CCOC(C)(C)C5)[nH]4)ccc32)[nH]1)C(C)C	4	7	27	9	7	18	2	5.2	11	0.24	25	1	1.6
COC(=O)N[C@H](C(=O)N1CCC[C@H]1c1ncc(-c2cc(F)c3c(c2)O[C@@H](c2ccc(C4CC4)s2)n2c-3cc3cc(-c4cnc([C@@H]5CCCN5C(=O)[C@@H](NC(=O)OC)C5CCO[C@@H](C)C5)[nH]4)ccc32)[nH]1)C(C)C (stereo partly specified)	5	7	23	8	7	13	2	5.5	11	0.19	21	1	1.3
CCCc1ccc([C@@H]2Oc3cc(-c4cnc([C@@H]5CCCN5C(=O)[C@@H](NC(=O)OC)C(C)C)[nH]4)cc(F)c3-c3cc4cc(-c5cnc([C@@H]6CCCN6C(=O)[C@@H](NC(=O)OC)[C@@H]6CCOC(C)(C)C6)[nH]5)ccc4n32)s1	10	9	84	16	11	78	6						
COC(=O)N[C@H](C(=O)N1CCC[C@H]1c1ncc(-c2cc(F)c3c(c2)O[C@@H](c2nc4c(s2)CCC4)n2c-3cc3cc(-c4cnc([C@@H]5CCCN5C(=O)[C@@H](NC(=O)OC)[C@@H]5CCOC(C)(C)C5)[nH]4)ccc32)[nH]1)C(C)C	5	4	174	13	7	590							
COC(=O)N[C@H](C(=O)N1CCC[C@H]1c1ncc(-c2ccc3c(c2)cc2n3[C@H](c3ccc4c(c3)OCCN4C)Oc3cc(-c4cnc([C@@H]5CCCN5C(=O)[C@@H](NC(=O)OC)C5CCOCC5)[nH]4)cc(F)c3-2)[nH]1)C(C)C	71	7	54	17	9	73		3.8	13	0.1	16	1	0.8
COC(=O)N[C@H](C(=O)N1CCC[C@H]1c1ncc(-c2cc(F)c3c(c2)O[C@@H](c2cnc(C(C)C)s2)n2c-3cc3cc(-c4cnc([C@@H]5CCCN5C(=O)[C@@H](NC(=O)OC)[C@@H]5CCOC(C)(C)C5)[nH]4)ccc32)[nH]1)C(C)C	6	6	19	38	7	329	4						
COC(=O)N[C@H](C(=O)N1CCC[C@H]1c1ncc(-c2ccc3c(c2)cc2n3[C@H](c3ccc4c(c3)OCCC4)Oc3cc(-c4cnc([C@@H]5CCCN5C(=O)[C@@H](NC(=O)OC)C5CCOCC5)[nH]4)cc(F)c3-2)[nH]1)C(C)C	2	3	5	3	2	8	1	1.9	19	0.05	10		0.5
CC[C@@H]1CC([C@H](NC(=O)OC)C(=O)N2CCC[C@H]2c2ncc(-c3ccc4c(c3)cc3n4[C@H](c4ccc(C5CC5)s4)Oc4cc(-c5cnc([C@@H]6CCCN6C(=O)[C@@H](NC(=O)OC)C(C)C)[nH]5)cc(F)c4-3)[nH]2)C[C@H](CC)O1 (stereo partly specified)	17		2700	62		642							
COC(=O)N[C@H](C(=O)N1CCC[C@H]1c1ncc(-c2cc(F)c3c(c2)O[C@@H](c2ccc4c(c2)O[C@@H](C)CC4)n2c-3cc3cc(-c4cnc([C@@H]5CCCN5C(=O)[C@@H](NC(=O)OC)[C@@H]5CCOC(C)(C)C5)[nH]4)ccc32)[nH]1)C(C)C	5	7	102	8	8	348	5						
